Active and inactive are the calls of the source. The rule behind the calls is not given here.
Columns and labels:
Rattus norvegicus [1] = assay: Ulcerogenic activity was measured in fasting rat with ulcer on peroral administration of 100 mg/kg; assay type: functional; settings: route oral
Outline: (§1)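 Rats (200–230 g), ten per group, fasted 24 h, given a single oral dose of 100, 200 or 400 mg/kg. Animals were killed 5 h after dosing. Stomach and small intestine were examined under a microscope for hyperaemia, epithelial shedding, petechiae, frank haemorrhage, and erosion or ulceration. Values are percent of animals showing hyperaemia or showing ulcer.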

Rattus norvegicus [2] = assay: Percent of carageenam induced paw oedema inhibition in rat as a measure of anti-inflammatory activity at 40 mg/kg dose on peroral administration; assay type: functional; settings: route oral
Outline: (§2)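 Albino rats (125–160 g), five per group, dosed orally at 20, 40 or 80 mg/kg. After 30 min, 0.2 mL of 1% carrageenan in 0.9% NaCl was injected subcutaneously into the plantar aponeurosis of the hind paw. Paw volume was read by water plethysmometer at injection and at 3 h. Inhibition = (1 − Gt/Gc) × 100 against a carrageenan-only control group of five rats.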

Rattus norvegicus [3] = assay: Ulcerogenic activity was measured in fasting rat with ulcer on peroral administration of 400 mg/kg; assay type: functional; settings: route oral; outline: as §1
Rattus norvegicus [4] = assay: Percent of carageenam induced paw oedema inhibition in rat as a measure of anti-inflammatory activity at 20 mg/kg dose on peroral administration; assay type: functional; settings: route oral; outline: as §2
Rattus norvegicus [5] = assay: Ulcerogenic activity was measured in fasting rat with ulcer on peroral administration of 200 mg/kg; assay type: functional; settings: route oral; outline: as §1
Rattus norvegicus [6] = assay: Ulcerogenic activity was measured in fasting rat with hyperaemia on peroral administration of 100 mg/kg; assay type: functional; settings: route oral; outline: as §1
Rattus norvegicus [7] = organism: Rattus norvegicus; assay: Effective dose of compound for anti-inflammatory activity; assay type: functional
Oryctolagus cuniculus [8] = organism: Oryctolagus cuniculus; assay: Percent inhibition of cyclooxygenase activity of compound at 10 uM concentration; assay type: functional
Outline: (§3)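 Microsomes came from rabbit distal colon mucosa, homogenized in Tris pH 8.0, centrifuged, resuspended and recentrifuged, and used immediately. Microsomes were preincubated with test agent 10 min at 37 °C in Tris–HCl pH 8.0 containing 2 mM glutathione, 5 mM L-tryptophan and 1 µM haematin. Then 20 µM arachidonic acid with [1-14C] tracer was added and reacted 5 min at 37 °C. PGE2 was separated by HPLC, radioactivity counted by scintillation, and inhibition taken against paired controls.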

Rattus norvegicus [9] = assay: Percent of carageenam induced paw oedema inhibition in rat as a measure of anti-inflammatory activity at 80 mg/kg dose on peroral administration; assay type: functional; settings: route oral; outline: as §2
Rattus norvegicus [10] = assay: Ulcerogenic activity was measured in fasting rat with hyperaemia on peroral administration of 400 mg/kg; assay type: functional; settings: route oral; outline: as §1
Rattus norvegicus [11] = assay: Ulcerogenic activity was measured in fasting rat with hyperaemia on peroral administration of 200 mg/kg; assay type: functional; settings: route oral; outline: as §1
[12] = Acute lethal dose of compound was determined in mice when administered perorally; assay type: ADME; settings: mouse, in vivo, po; read-out: ALD50
Outline: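 Albino mice (25–30 g), groups of 10 per dose level, given test compound at several dose levels. Percent mortality in each group was recorded 24 h after dosing. The approximate 50% lethal dose (ALD50) was calculated by the Smith method.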

Oryctolagus cuniculus [13] = organism: Oryctolagus cuniculus; assay: Percent inhibition of cyclooxygenase activity of compound at 10 uM concentration; No inhibition; assay type: functional; outline: as §3

## CC(=O)Oc1ccccc1C(=O)O [ASPIRIN]
Rattus norvegicus [1]
  Ulcerogenic activity: 80%
Rattus norvegicus [2]
  Antiinflammatory Activity: 35.5%
Rattus norvegicus [3]
  Ulcerogenic activity: 90%
Rattus norvegicus [4]
  Antiinflammatory Activity: 30.4%
Rattus norvegicus [5]
  Ulcerogenic activity: 90%
Rattus norvegicus [6]
  Ulcerogenic activity: 30%
Rattus norvegicus [7]
  ED50: 98.3 mg/kg
Oryctolagus cuniculus [8]
  Inhibition: 99%
Rattus norvegicus [9]
  Antiinflammatory Activity: 59.6%
Rattus norvegicus [10]
  Ulcerogenic activity: 90%
Rattus norvegicus [11]
  Ulcerogenic activity: 60%

## Cc1cc(C(=O)c2ccccc2C)c(O)c(C(=O)c2ccccc2C)c1
[12]
  LD50: > 1000 mg/kg
Rattus norvegicus [1]
  Ulcerogenic activity: 5%
Rattus norvegicus [2]
  Antiinflammatory Activity: 33.2%
Rattus norvegicus [3]
  Ulcerogenic activity: 15%
Rattus norvegicus [4]
  Antiinflammatory Activity: 16.6%
Rattus norvegicus [5]
  Ulcerogenic activity: 10%
Rattus norvegicus [6]
  Ulcerogenic activity: 50%
Rattus norvegicus [7]
  ED50: 77.2 mg/kg
Oryctolagus cuniculus [8]
  Inhibition: 70%
Rattus norvegicus [9]
  Antiinflammatory Activity: 64.1%
Rattus norvegicus [10]
  Ulcerogenic activity: 90%
Rattus norvegicus [11]
  Ulcerogenic activity: 70%

## Cc1ccccc1C(=O)c1cc(C)c(O)c(C(=O)c2ccccc2)c1
[12]
  LD50: > 1000 mg/kg
Rattus norvegicus [1]
  Ulcerogenic activity: 10%
Rattus norvegicus [2]
  Antiinflammatory Activity: 29.5%
Rattus norvegicus [3]
  Ulcerogenic activity: 40%
Rattus norvegicus [4]
  Antiinflammatory Activity: 14.1%
Rattus norvegicus [5]
  Ulcerogenic activity: 20%
Rattus norvegicus [6]
  Ulcerogenic activity: 40%
Rattus norvegicus [7]
  ED50: 78.3 mg/kg
Oryctolagus cuniculus [8]
  Inhibition: 20%
Rattus norvegicus [9]
  Antiinflammatory Activity: 55.3%
Rattus norvegicus [10]
  Ulcerogenic activity: 100%
Rattus norvegicus [11]
  Ulcerogenic activity: 60%

## Cc1ccc(C(=O)c2cc(C)cc(C(=O)c3ccc(C)cc3)c2O)cc1
[12]
  LD50: > 1000 mg/kg
Rattus norvegicus [1]
  Ulcerogenic activity: 20%
Rattus norvegicus [2]
  Antiinflammatory Activity: 45.4%
Rattus norvegicus [3]
  Ulcerogenic activity: 40%
Rattus norvegicus [4]
  Antiinflammatory Activity: 22.2%
Rattus norvegicus [5]
  Ulcerogenic activity: 30%
Rattus norvegicus [6]
  Ulcerogenic activity: 50%
Rattus norvegicus [7]
  ED50: 60.2 mg/kg
Oryctolagus cuniculus [8]
  Inhibition: 87%
Rattus norvegicus [9]
  Antiinflammatory Activity: 77.1%
Rattus norvegicus [10]
  Ulcerogenic activity: 100%
Rattus norvegicus [11]
  Ulcerogenic activity: 70%

## Cc1cc(C(=O)c2ccccc2)c(O)c(C(=O)c2ccccc2)c1
[12]
  LD50: > 1000 mg/kg
Rattus norvegicus [1]
  Ulcerogenic activity: 40%
Rattus norvegicus [2]
  Antiinflammatory Activity: 22.2%
Rattus norvegicus [3]
  Ulcerogenic activity: 80%
Rattus norvegicus [4]
  Antiinflammatory Activity: 13.7%
Rattus norvegicus [5]
  Ulcerogenic activity: 50%
Oryctolagus cuniculus [13]
  inhibition: inactive
Rattus norvegicus [6]
  Ulcerogenic activity: 20%
Rattus norvegicus [7]
  ED50: 77.5 mg/kg
Rattus norvegicus [9]
  Antiinflammatory Activity: 45.5%
Rattus norvegicus [10]
  Ulcerogenic activity: 60%
Rattus norvegicus [11]
  Ulcerogenic activity: 40%

## CCCCC1C(=O)N(c2ccccc2)N(c2ccccc2)C1=O [PHENYLBUTAZONE]
Rattus norvegicus [1]
  Ulcerogenic activity: 30%
Rattus norvegicus [2]
  Antiinflammatory Activity: 35.5%
Rattus norvegicus [3]
  Ulcerogenic activity: 90%
Rattus norvegicus [4]
  Antiinflammatory Activity: 31.3%
Rattus norvegicus [5]
  Ulcerogenic activity: 60%
Rattus norvegicus [6]
  Ulcerogenic activity: 30%
Oryctolagus cuniculus [8]
  Inhibition: 89%
Rattus norvegicus [9]
  Antiinflammatory Activity: 57.2%
Rattus norvegicus [10]
  Ulcerogenic activity: 90%
Rattus norvegicus [11]
  Ulcerogenic activity: 60%

## Cc1ccc(C(=O)c2cc(C(=O)c3ccccc3)cc(C)c2O)cc1
[12]
  LD50: > 1000 mg/kg
Rattus norvegicus [1]
  Ulcerogenic activity: 10%
Rattus norvegicus [2]
  Antiinflammatory Activity: 29.1%
Rattus norvegicus [3]
  Ulcerogenic activity: 40%
Rattus norvegicus [4]
  Antiinflammatory Activity: 20.1%
Rattus norvegicus [5]
  Ulcerogenic activity: 20%
Rattus norvegicus [6]
  Ulcerogenic activity: 70%
Rattus norvegicus [7]
  ED50: 62.5 mg/kg
Oryctolagus cuniculus [8]
  Inhibition: 40%
Rattus norvegicus [9]
  Antiinflammatory Activity: 62.8%
Rattus norvegicus [10]
  Ulcerogenic activity: 100%
Rattus norvegicus [11]
  Ulcerogenic activity: 90%

## Cc1cc(C(=O)c2cccc(Cl)c2)c(O)c(C(=O)c2cccc(Cl)c2)c1
[12]
  LD50: > 1000 mg/kg
Rattus norvegicus [1]
  Ulcerogenic activity: 10%
Rattus norvegicus [2]
  Antiinflammatory Activity: 48.2%
Rattus norvegicus [3]
  Ulcerogenic activity: 12%
Rattus norvegicus [4]
  Antiinflammatory Activity: 30.3%
Rattus norvegicus [5]
  Ulcerogenic activity: 20%
Oryctolagus cuniculus [13]
  inhibition: inactive
Rattus norvegicus [6]
  Ulcerogenic activity: 30%
Rattus norvegicus [7]
  ED50: 51.2 mg/kg
Rattus norvegicus [9]
  Antiinflammatory Activity: 94.1%
Rattus norvegicus [10]
  Ulcerogenic activity: 90%
Rattus norvegicus [11]
  Ulcerogenic activity: 60%

— ChEMBL document CHEMBL1137995, “Synthesis of some newer analogues of substituted dibenzoyl phenol as potent anti-inflammatory agents” (Bioorg Med Chem Lett, 2004)
